This is a sample that favours compounds with a hit; in the whole collection about 1.7% have one here.
EBNA-1 inhibitor: EBNA-1 DNA-binding inhibitors, primary screen, biochemical, fluorescence polarization. inhibition, % at 14.8 µM. hit rate 0.34% among 300,000; in the data active = inhibition above about 28%
ZTA DNA inh: ZTA (EBV) inhibition in EBNA-1 counter-screen | P03206 | ZTA-DNA binding, fluorescence polarization | inhibition, % at 11 µM | hit rate 0.15% among 320,000; in the data active = inhibition above about 33%
Apaf1 inhib: inhibitors of human Apaf-1 apoptosome, primary screen, biochemical, DEVD-Rh110 fluorescence, uHTS; inhibition, % at 20 µM; hit rate 0.71% among 330,000; reconstituted apoptosome caspase-3 activity; AID 489030, 2010; active = inhibition of at least 40% at 20 µM;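 note: plate controls were DMSO wells for no effect and DEVD-CHO caspase inhibitor wells for full effect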
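Assay system: Apoptosome proteins | Medium: pH 7.5 Hepes buffer with CHAPS, BSA, DTT | Also added: Cytochrome c and DEVD-Rh110 substrate | Times: 30 min plus 50 min, RT | Detection: Rhodamine 110 fluorescence at Ex 480/Em 540 nm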
PREPL inh: PREPL enzyme inhibitors, primary screen, biochemical, fluorescence polarization; AID 2751, 2010; inhibition, % at 5.96 µM; hit rate 0.68% among 320,000; recombinant PREPL, fluorescence polarization activity-based probe; Prolyl endopeptidase-like (Homo sapiens), Q4J6C6; in the data active = inhibition above about 43%;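 note: 0% = enzyme with DMSO and 100% = wells lacking enzyme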
Target sequence (Q4J6C6 whole entry, looked up): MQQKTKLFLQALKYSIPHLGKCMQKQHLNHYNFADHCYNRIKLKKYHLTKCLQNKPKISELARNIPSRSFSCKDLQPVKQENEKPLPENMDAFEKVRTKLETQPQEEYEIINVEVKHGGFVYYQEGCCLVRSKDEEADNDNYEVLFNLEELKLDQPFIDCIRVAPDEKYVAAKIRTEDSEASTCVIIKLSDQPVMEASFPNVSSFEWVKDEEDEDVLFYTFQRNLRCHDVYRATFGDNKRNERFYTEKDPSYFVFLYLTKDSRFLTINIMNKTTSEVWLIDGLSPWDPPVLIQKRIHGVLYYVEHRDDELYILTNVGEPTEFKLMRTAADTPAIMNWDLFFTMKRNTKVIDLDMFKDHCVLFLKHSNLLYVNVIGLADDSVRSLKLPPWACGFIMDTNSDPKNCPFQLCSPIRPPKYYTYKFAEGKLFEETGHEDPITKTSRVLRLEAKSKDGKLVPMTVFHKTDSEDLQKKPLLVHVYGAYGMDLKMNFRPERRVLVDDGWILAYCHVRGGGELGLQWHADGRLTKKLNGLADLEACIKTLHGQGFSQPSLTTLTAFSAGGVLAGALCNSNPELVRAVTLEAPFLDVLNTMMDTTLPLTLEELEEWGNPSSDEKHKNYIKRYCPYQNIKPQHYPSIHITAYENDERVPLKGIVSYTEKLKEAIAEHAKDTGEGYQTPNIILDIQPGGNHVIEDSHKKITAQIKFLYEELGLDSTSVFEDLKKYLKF
UBC13 polyUb: UBC13 polyubiquitin chain formation inhibitors, primary screen, biochemical, TR-FRET, uHTS; Ubiquitin-conjugating enzyme E2 N (Homo sapiens), P61088; inhibition, % at 20 µM; hit rate 0.47% among 330,000; in the data active = inhibition above about 45%, passing the limit was not always enough
Apaf-1 inh conf2: Apaf-1 inhibitors, single-dose retest, confirmation, biochemical, fluorescence, DEVD-Rh110, 20 µM; reconstituted apoptosome, caspase-3 DEVD-Rh110 fluorescence; shares compounds with Apaf1 inhib; hit rate 25% among 1,800; AID 504614, 2011; inhibition, % at 20 µM;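 active = mean inhibition of at least 40% at 20 µM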;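 note: plate controls were DMSO wells for no effect and DEVD-CHO caspase inhibitor control wells for full effect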
Rh110 interf inh: Rh110 fluorescence interference by putative Apaf-1 inhibitors, confirmation, artefact control for Apaf-1 inhibitor project, biochemical, 20 µM; 1,800 tested, under 10 active; shares compounds with Apaf1 inhib; quenched caspase reaction; activation (fluorescence interference), % at 20 µM;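 active = signal rise of 40% or more at 20 µM, treated as a fluorescence artifact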
Fluor interf inh: fluorescence interference of Apaf-1 inhibitor hits, dose response, artefact control for Apaf-1 inhibitor project; 460 tested, under 10 active; IC50, µM; fluorescence interference counterscreen, Apaf-1 assay format; shares compounds with Apaf1 inhib; call rule not given here
The depositor's hits bear a star; nt = not tested or not shown.

SMILES	EBNA-1 inhibitor	ZTA DNA inh	Apaf1 inhib	PREPL inh	UBC13 polyUb	Apaf-1 inh conf2	Rh110 interf inh	others
Cc1[nH][nH]c(=O)c1C(c1c(C)[nH][nH]c1=O)c1cn(Cc2cccc3ccccc23)c2ccccc12	-3.6	13.4	94.8*	10.9	-33.3	50.9*	11.1	Fluor interf inh=>100
Cc1cc2cc(CNS(=O)(=O)c3ccc4ccccc4c3)ccc2n1C	0.2	8.0	16.0	-4.7	-9.3	nt	nt
COC(=O)c1ccc(C(=O)OCCCc2nc3ccc(N)cc3[nH]2)cc1	9.5	10.7	14.8	4.4	2.9	nt	nt
O=C1N/C(=N/N=C/c2ccc(O)cc2)SC1Cc1ccccc1 (stereo not given)	9.5	5.0	-10.3	-4.3	3.3	nt	nt
Cc1ccc2oc(=O)c3cnn(CC(=O)NCCC(C)C)c3c2c1	2.8	-8.0	7.7	-1.1	-1.8	nt	nt
C/C(CCc1ccc2c(c1)OCO2)=N\NC(=O)c1ccccc1Cl	-7.4	-1.0	-1.6	-16.4	7.0	nt	nt
O=C(c1ccc(Cn2c(=O)[nH]c3ccccc3c2=O)cc1)N1CCN(c2ccc(Cl)cc2)CC1	-2.9	5.3	41.4*	-100.7	-8.0	14.4	4.3
CCOC(=O)c1cc(C(=O)c2cccs2)n2ccc(C(C)=O)cc12	-2.1	2.2	42.3*	17.6	32.7	9.7	4.2
CCN(Cc1ccccc1)S(=O)(=O)c1ccc(C(=O)N(CCCN(C)C)c2nc3cc(OC)ccc3s2)cc1	-8.6	-1.6	40.0*	23.4	38.6	14.9	12.2
O=C(OCc1ccc(Cl)c(Cl)c1)c1cnccn1	2.2	9.4	14.0	9.2	1.0	nt	nt
COc1cc(/C=C(\C#N)c2ccccn2)cc(OC)c1O	3.0	1.9	-2.2	-1.3	-69.4	nt	nt
COC(=O)c1ccc(Cn2c(O)c(N=O)c3ccccc32)o1	4.2	-1.1	-6.1	-6.5	9.1	nt	nt
COC(=O)CCC(=O)OC1(C)C(=O)C=C2C=C3CCCN3C=C2C1=O (stereo not given)	7.6	-2.0	16.3	10.7	-41.8	nt	nt
COc1ccc(/C=C/C(=O)Oc2ccc(/C=N\NC(=O)c3ccc(F)cc3)cc2)cc1	1.7	-4.9	-9.2	5.7	-21.6	nt	nt
Cc1ccc(S(=O)(=O)/N=C2\C=C(Nc3cccc(C(=O)O)c3)C(=O)c3ccccc32)c(C)c1	-6.4	30.3	90.2*	27.6	-153.6	85.3*	20.4
CN(C)c1cccc2c1c(NS(=O)(=O)c1cn(C)cn1)nn2C	12.8	4.3	61.9*	7.8	-21.3	17.4	-2.8
CCn1c(=O)cc(OCC(=O)Nc2ccc(C)cn2)c2ccccc21	9.3	4.8	6.6	11.3	4.3	nt	nt
Nc1ncc(Br)cc1N=Cc1ccccc1	-8.9	0.2	61.8*	1.4	-22.5	8.4	-2.0
CN1c2cccc3cccc(c23)N(C)C1(C)C	-0.9	-1.0	45.5*	13.8	-16.6	13.5	-3.7
CC(C)(C)N1CC(C(=O)O)CC1=O (stereo not given)	3.0	8.3	-13.6	-2.5	-2.2	nt	nt
COC(=O)c1cc2c(-c3ccccc3)c(C)c3ccccn3c-2c1C(=O)OC	8.9	-6.7	21.9	15.8	-23.1	nt	nt
COc1ccccc1NC(=O)CN(C)S(=O)(=O)c1ccc2c(c1)CCC(=O)N2	0.9	10.4	7.1	11.7	22.3	nt	nt
Cc1ccc(S(=O)(=O)/N=C2\C=C(Nc3ccc(O)cc3)C(=O)c3ccccc32)cc1	nt	nt	95.5*	39.3	-174.4	97.0*	0.8	Fluor interf inh=>100
COC(=O)Cc1c(C)c2ccc(OCC(C)=O)c(C)c2oc1=O	6.3	4.7	4.0	-5.5	7.7	nt	nt
Oc1ccc(-c2c(-c3ccsc3)sc3ccccc23)cc1	1.6	-5.5	3.9	3.1	-6.0	nt	nt
SMILES	EBNA-1 inhibitor	ZTA DNA inh	Apaf1 inhib	PREPL inh	UBC13 polyUb	Apaf-1 inh conf2	Rh110 interf inh	others
Cc1cccc(CC(=O)NCCn2c(C)cc3ccccc32)c1	9.6	7.6	41.0*	11.8	-4.4	15.4	12.4
CC[C@H](C)Cc1cn([C@@H](CCCN=C(N)N)C(=O)NCCCCCCCCCCC(=O)N2CCNCC2)nn1	-0.9	-0.2	35.3	18.3	40.1	nt	nt
C=C(C)C(=O)Nc1cccc(C2=NOC3(C2)C[C@@H](C(N)=O)N(C(=O)/C(C)=C/C)C3)c1 (stereo not given in full)	3.4	20.2	-288.2	2.4	-147.6	nt	nt
Cc1ccc(C(=O)NCC(=O)N2CCCCCCC2)cc1	nt	-12.9	60.6*	9.1	20.8	38.2	5.3
CCOC(=O)NC(=O)C(=CNc1cccc(C)c1)C(=O)NC(=O)OCC	1.4	2.2	2.5	-2.8	0.8	nt	nt
CC1CCN(S(=O)(=O)c2ccc3c(c2)N(CC(=O)NCCCN2CCCC(C)C2)C(=O)CO3)CC1 (stereo not given)	0.2	7.4	-0.5	5.4	-5.6	nt	nt
CN1/C(=N\O)c2cccc3cccc1c23	0.2	-1.3	86.2*	11.0	0.3	20.0	-0.1
C[n+]1cccc2c(Br)ccc([O-])c21	4.0	6.3	98.2*	12.3	-87.5	63.9*	6.6	Fluor interf inh=>100
COc1ccc(C(CCN2CCOCC2)c2c(OC)cc(OC)c3c(-c4ccccc4)cc(=O)oc23)cc1 (stereo not given)	nt	nt	52.9*	nt	nt	2.0	7.2
COc1ccccc1C(CNC(=O)c1cccc(S(=O)(=O)Nc2ccc(C)cc2)c1)N(C)C (stereo not given)	-7.1	16.2	46.1*	-10.9	14.7	28.0	7.1
O=C(c1ccc(Cl)c(S(=O)(=O)N2CCCCCC2)c1)N1CCCC(C(F)(F)F)C1 (stereo not given)	1.5	-5.7	59.6*	3.5	11.5	33.8	-1.1
COc1ccc2c(c1O)C(=O)c1ccccc1C2=O	14.0	4.0	-5.8	6.2	-55.9	nt	nt
Cc1noc(C)c1C(=O)OCC(=O)c1c(N)n(CC(C)C)c(=O)n(C)c1=O	-15.4	-15.2	6.3	0.4	1.6	nt	nt
O=C(O)CCNc1cc(N2CCN(C(=O)c3ccco3)CC2)c2noc3c2c1C(=O)c1ccccc1-3	127.3*	163.3*	81.3*	37.5	-139.8	73.0*	1.5	Fluor interf inh=13.2*
Cc1cc(N2CCN(c3ccc([N+](=O)[O-])c4cccnc34)CC2)c2ccccc2n1	10.0	-16.2	60.2*	7.4	-8.0	47.2*	2.1	Fluor interf inh=>100
COc1cccc(-c2cn3nc4c(nc3n2)CCCC4)c1	1.1	-14.9	53.4*	12.0	-41.1	38.8	2.6
O=C(O)c1ccc(-c2nc(-c3ccccc3)cs2)cc1	7.2	-17.8	10.4	-3.4	-2.8	nt	nt

Source: PubChem
